Laboratory results taken from ChEMBL document CHEMBL1146170, “Facile synthesis of substituted thiophenes via Pd/C-mediated sonogashira coupling in water” (2006).

Tests used:
Details in all cases: Homo sapiens
NCI-H460 = assay: Growth inhibition of NCI-H460 cells at 100 uM; values are per cent of control
HT-29 = assay: Growth inhibition of HT29 cells at 100 uM; values are per cent of control
LoVo [1] = assay: Growth inhibition of LoVo cells at 100 uM; values are per cent of control
LoVo [2] = assay: Growth inhibition of LoVo cells; type: functional
Procedure, shortened: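 LoVo human colon cancer cells were screened by the NCI standard anticancer protocol. Percentage cell growth was read after initial treatment at 100 µM. Follow-up testing used 10, 1.0, 0.1 and 0.01 µM. GI50 was the concentration giving 50% inhibition of cell growth.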

SMILES | growth, % of control at 100 µM (NCI-H460) | growth, % of control at 100 µM (HT-29) | growth, % of control at 100 µM (LoVo [1]) | GI50 (LoVo [2]) | CC50 (LoVo [2]; read-out: LC50 (the source's name))
C(#Cc1cccs1)COc1ccccc1 | 88% | 63% | 47% | – | –
O=[N+]([O-])c1ccc(OCC#Cc2cccs2)cc1 | 48% | 44% | 26% | 47.5 µM | 100 µM
CC(C)(O)C#Cc1cccs1 | 105% | 95% | 78% | – | –
CC(=O)Nc1ccsc1C#CC(C)(C)O | 56% | 90% | 78% | – | –
Cc1ccc(C#Cc2cccs2)cc1 | 68% | 83% | 83% | – | –
